Experimental findings from ChEMBL document CHEMBL1153229, “The first synthetic agonists of FFA2: Discovery and SAR of phenylacetamides as allosteric modulators” (Bioorg Med Chem Lett, 2010) are described below.

Assay [1] has as its target T1, Free fatty acid receptor 2 (Homo sapiens, UniProt O15552).
T1 sequence (O15552 whole entry): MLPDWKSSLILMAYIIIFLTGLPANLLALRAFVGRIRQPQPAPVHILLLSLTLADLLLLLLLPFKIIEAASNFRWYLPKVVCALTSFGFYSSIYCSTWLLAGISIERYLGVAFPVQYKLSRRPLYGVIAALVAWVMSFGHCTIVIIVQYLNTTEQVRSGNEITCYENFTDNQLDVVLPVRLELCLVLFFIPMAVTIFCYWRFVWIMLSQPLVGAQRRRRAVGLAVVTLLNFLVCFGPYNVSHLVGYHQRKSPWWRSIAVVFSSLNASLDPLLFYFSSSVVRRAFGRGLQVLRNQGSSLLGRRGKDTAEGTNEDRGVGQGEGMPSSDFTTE
In words: Agonist activity at human FFA2 receptor expressed in CHO cells assessed as inhibition of forskolin-induced cAMP production. Type of assay: functional, cell-based. In outline:
(§1)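 Suspended cells, 10,000 per well, in Hank's balanced salt solution with 25 mM HEPES and 0.01% (w/v) BSA. Stimulated with forskolin (5 μM final) plus serially diluted test ligands, room temperature for 30 min. Antibody and lysis reagents then added, followed by overnight dark incubation with detection solution. Luminescence read (RLU). Efficacy expressed relative to acetate. Means of four experiments.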
On the technique in general: Cyclic AMP is a second messenger, typically raised through Gs and lowered through Gi signalling.

Assay [2] deals with T2, Free fatty acid receptor 2 (Homo sapiens) (UniProt O15552).
T2 sequence (whole entry): T1 sequence (O15552 whole entry)
As to the kind of experiment: Agonist activity at human FFA2 receptor expressed in CHO cells assessed as inhibition of forskolin-induced cAMP production relative to acetate. In kind it is functional, cell-based. In outline: as §1

For orientation: IC50 means the point on the concentration scale where inhibition reaches its midpoint. Take `CN(C)c1cnc(NC(=O)[C@H](c2ccc(Cl)cc2)C(C)(C)C)s1`: the concentration for half-maximal inhibition (IC50) in assay [1] turned out to be 1.6 µM. Further, in assay [2], the Efficacy stood at 112%.
As to `Cc1nc(NC(=O)[C@H](c2ccc(Cl)cc2)C(C)C)sc1C`, the IC50 in assay [1] stood at 1.8 µM. The Efficacy in assay [2] worked out at 97%.
The like results for `CC(C)[C@H](C(=O)Nc1ncc(C(N)=O)s1)c1ccc(Cl)cc1` were, in that order, 71 µM and 59%.
Regarding `O=C(Nc1nccs1)[C@@H](CC1CC1)c1ccc(Cl)cc1`, in assay [1], the 50% inhibitory concentration (IC50) was 8.8 µM. In addition, in assay [2], the Efficacy came to 72%.
As for `CC(C)[C@H](C(=O)Nc1ccncc1)c1ccc(Cl)cc1`, the IC50 in assay [1] is 56 µM. Further, the Efficacy in assay [2] came out at 40%.
For the molecule `CC(C)[C@H](C(=O)Nc1cccnn1)c1ccc(Cl)cc1`, the half-inhibitory concentration (IC50) in assay [1] stood at 2.3 µM. Moreover, the Efficacy in assay [2] is 101%.
As for `CO/C(=N\c1nccs1)[C@H](c1ccc(Cl)cc1)C(C)C`, the concentration for half-maximal inhibition (IC50) in assay [1] is above 100 µM. Further, the Efficacy in assay [2] was below 30%.
The like results for `CC(C)[C@H](C(=O)NC(C)(C)C)c1ccc(Cl)cc1` were, in that order, above 100 µM and below 30%.
For `O=C(Nc1ncc(F)s1)[C@H](c1ccc(Cl)cc1)C1CC1`, the half-inhibitory concentration (IC50) in assay [1] was 1.2 µM. In addition, the Efficacy in assay [2] was 103%.
The like results for `CC(C)(C(=O)Nc1ncc(F)s1)c1ccc(Cl)cc1` were, in that order, 50 µM and 57%.
With `CN1CCN(c2cnc(NC(=O)[C@H](c3ccc(Cl)cc3)C(C)(C)C)s2)CC1`, the IC50 in assay [1] came to 3.8 µM. Also, in assay [2], the Efficacy worked out at 113%.
The like results for `CC(C)(C)[C@H](C(=O)Nc1ncc(C(F)(F)F)s1)c1ccc(Cl)cc1` were, in that order, 1.5 µM and 95%.
The like results for `CC(C)C(C(=O)Nc1nc2ccccc2[nH]1)c1ccc(Cl)cc1` (racemic) were, in that order, 5.2 µM and 84%.
With `CC(C)[C@H](C(=O)Nc1nnc(C(F)(F)F)s1)c1ccc(Cl)cc1`, the IC50 in assay [1] worked out at 1.9 µM. Moreover, the Efficacy in assay [2] stood at 115%.
The like results for `COC(=O)c1cnc(NC(=O)[C@H](c2ccc(Cl)cc2)C(C)C)s1` were, in that order, 2 µM and 98%.
The like results for `CC(C)[C@H](CNc1nccs1)c1ccc(Cl)cc1` were, in that order, above 100 µM and below 30%.
Take `O=C(Nc1nccs1)C(c1ccc(Cl)cc1)c1ccc(Cl)cc1`: the IC50 in assay [1] is above 100 µM. For the same molecule, the Efficacy in assay [2] is below 30%.
For the molecule `CS(=O)(=O)c1ccc([C@@H](C(=O)Nc2ncc(F)s2)C2CC2)cc1`, in assay [1], the IC50 was above 100 µM. Further, in assay [2], the Efficacy was below 30%.
With `CC(C)C(C(=O)Nc1ncccn1)c1ccc(Cl)cc1` (racemic), the half-maximal inhibitory concentration (IC50) in assay [1] was found to be 53 µM. Further, in assay [2], the Efficacy was 50%.
Turning to `CC(C)[C@H](C(=O)Nc1ccn[nH]1)c1ccc(Cl)cc1`, the concentration for half-maximal inhibition (IC50) in assay [1] was above 100 µM.
Consider `CC(C)[C@H](C(=O)Nc1cc[nH]n1)c1ccc(Cl)cc1`, for which the Efficacy in assay [2] was below 30%.
`CC(C)[C@H](C(=O)Nc1nncs1)c1ccc(Cl)cc1`: the 50% inhibitory concentration (IC50) in assay [1] is 12 µM. In addition, the Efficacy in assay [2] was 115%.
For the molecule `O=C(Nc1ncc(F)s1)[C@H](c1ccccn1)C1CC1`, the half-maximal inhibitory concentration (IC50) in assay [1] was found to be 45 µM. In addition, the Efficacy in assay [2] turned out to be 75%.
Turning to `CC(C)C(C(=O)Nc1cccnc1)c1ccc(Cl)cc1` (racemic), the IC50 in assay [1] stood at 49 µM. For the same molecule, the Efficacy in assay [2] turned out to be 73%.
The like results for `CC(C)(C)[C@H](C(=O)Nc1ncc(S(C)(=O)=O)s1)c1ccc(Cl)cc1` were, in that order, 3.4 µM and 107%.
`CCC[C@H](C(=O)Nc1nccs1)c1ccc(Cl)cc1`: in assay [1], the IC50 was 5.5 µM. Besides, in assay [2], the Efficacy was 108%.
With `CC(C)(C)[C@H](C(=O)Nc1ncc(N2CCS(=O)(=O)CC2)s1)c1ccc(Cl)cc1`, the half-maximal inhibitory concentration (IC50) in assay [1] came to 2.4 µM. Besides, the Efficacy in assay [2] was 118%.
The like results for `CC(C)[C@H](C(=O)Nc1ncc(C(=O)O)s1)c1ccc(Cl)cc1` were, in that order, 79 µM and 42%.
As to `CC(C)[C@H](C(=O)Nc1ncc(C(F)(F)F)s1)c1ccc(Cl)cc1`, the IC50 in assay [1] came to 1.5 µM. In addition, in assay [2], the Efficacy turned out to be 95%.
The like results for `Cc1csc(NC(=O)[C@H](c2ccc(Cl)cc2)C(C)C)n1` were, in that order, 1.4 µM and 87%.
The like results for `CC(C)[C@@H](C(=O)Nc1nccs1)c1ccc(Cl)cc1` were, in that order, above 100 µM and below 30%.
As to `CC(C)(C)[C@H](C(=O)Nc1ncc(Cc2ccc(Cl)cc2)s1)c1ccc(Cl)cc1`, the half-maximal inhibitory concentration (IC50) in assay [1] was determined as 25 µM. Also, the Efficacy in assay [2] stood at 100%.
Consider `O=C(Nc1ncc(F)s1)C1(c2ccc(Cl)cc2)CC1`, for which the IC50 in assay [1] was above 100 µM. Also, the Efficacy in assay [2] was below 30%.
With `CC(C)(C)[C@H](C(=O)Nc1ncc(C(O)(C(F)(F)F)C(F)(F)F)s1)c1ccc(Cl)cc1`, the IC50 in assay [1] stood at 1.2 µM. For the same molecule, in assay [2], the Efficacy turned out to be 113%.
As to `CC(C)(C)[C@H](C(=O)Nc1ncc(N2CCOCC2)s1)c1ccc(Cl)cc1`, the IC50 in assay [1] worked out at 1.6 µM. Also, the Efficacy in assay [2] amounted to 111%.
Take `CC(C)[C@H](NS(=O)(=O)c1nccs1)c1ccc(Cl)cc1`: the IC50 in assay [1] was above 100 µM. Moreover, the Efficacy in assay [2] is below 30%.
The like results for `CC(C)[C@H](C(=O)Nc1nc(C(C)(C)C)cs1)c1ccc(Cl)cc1` were, in that order, 7.9 µM and 45%.
The like results for `CC(C)[C@H](C(=O)N(C)c1nccs1)c1ccc(Cl)cc1` were, in that order, 84 µM and 37%.
`O=C(Nc1ncc(F)s1)C1(c2ccc(Cl)cc2)CCC1`: the IC50 in assay [1] is 1.5 µM. For the same molecule, the Efficacy in assay [2] is 89%.
Take `CC[C@H](C(=O)Nc1nccs1)c1ccc(Cl)cc1`: in assay [1], the 50% inhibitory concentration (IC50) came out at 5 µM. Also, the Efficacy in assay [2] was found to be 105%.
For the molecule `CC(C)C(C(=O)Nc1nc2ccccc2s1)c1ccc(Cl)cc1` (racemic), in assay [1], the IC50 turned out to be 3 µM. Besides, the Efficacy in assay [2] was 91%.
Regarding `CC(C)[C@H](C(=O)Nc1ccon1)c1ccc(Cl)cc1` (racemic), the IC50 in assay [1] turned out to be 36 µM. Further, the Efficacy in assay [2] amounted to 90%.
Take `CC(=O)O` [ACETIC ACID]: the 50% inhibitory concentration (IC50) in assay [1] stood at 120 µM. The Efficacy in assay [2] was determined as 100%.
The like results for `CC(C)[C@H](C(=O)Nc1nc(C(F)(F)F)cs1)c1ccc(Cl)cc1` were, in that order, 17 µM and 123%.
The like results for `CC(C)C(c1ccc(Cl)cc1)S(=O)(=O)Nc1nccs1` (racemic) were, in that order, above 100 µM and below 30%.
The like results for `CC(C)[C@H](C(=O)Nc1nc2cc(Cl)ccc2o1)c1ccc(Cl)cc1` were, in that order, 4.3 µM and 88%.
Regarding `CCC(=O)O`, the Efficacy in assay [2] worked out at 100%.
With `O=C(Nc1ncc(F)s1)C1(c2ccc(Cl)cc2)CCCC1`, the IC50 in assay [1] was determined as 5 µM. Further, in assay [2], the Efficacy is 88%.
Turning to `CC(C)[C@H](C(=O)Nc1ccccc1)c1ccc(Cl)cc1`, the IC50 in assay [1] is above 100 µM. For the same molecule, the Efficacy in assay [2] was below 30%.
As for `CC(C)C(C(N)=O)c1ccc(Cl)cc1` (racemic), the IC50 in assay [1] was above 100 µM. Further, the Efficacy in assay [2] is below 30%.
For the molecule `CNC(=O)[C@H](c1ccc(Cl)cc1)C(C)C`, the IC50 in assay [1] worked out at 11 µM. For the same molecule, the Efficacy in assay [2] was determined as 66%.
The like results for `CC(C)C(C(=O)Nc1nc(-c2cccnc2)cs1)c1ccc(Cl)cc1` (racemic) were, in that order, above 100 µM and below 30%.
For the molecule `CC(C)[C@H](NC(=O)c1nccs1)c1ccc(Cl)cc1`, the IC50 in assay [1] was above 100 µM. For the same molecule, in assay [2], the Efficacy was below 30%.
The like results for `CC(C)(C)[C@H](C(=O)Nc1ncc(Br)s1)c1ccc(Cl)cc1` were, in that order, 0.7 µM and 95%.
The like results for `O=C(Nc1ncc(F)s1)C1(c2ccc(Cl)cc2)CCCCC1` were, in that order, 8.5 µM and 81%.
With `CC(C)[C@H](C(=O)Nc1ncns1)c1ccc(Cl)cc1`, in assay [1], the IC50 came to 2 µM. In addition, in assay [2], the Efficacy came out at 99%.
Regarding `O=C(Cc1ccc(Cl)cc1)Nc1nccs1`, the half-maximal inhibitory concentration (IC50) in assay [1] was above 100 µM. For the same molecule, in assay [2], the Efficacy is below 30%.
The like results for `CC(C)[C@H](C(=O)NC1=NC(=O)CS1)c1ccc(Cl)cc1` were, in that order, 20 µM and 96%.
The like results for `CC(C)[C@H](C(=O)NC1=NCCS1)c1ccc(Cl)cc1` were, in that order, 2.1 µM and 109%.
The like results for `C=CC[C@H](C(=O)Nc1nccs1)c1ccc(Cl)cc1` were, in that order, 1.1 µM and 88%.
Take `CC(C)[C@H](C(=O)Nc1ncc[nH]1)c1ccc(Cl)cc1`: the IC50 in assay [1] is 20 µM. Also, in assay [2], the Efficacy stood at 55%.
The like results for `CC(C)[C@H](C(=O)Nc1cccc(F)n1)c1ccc(Cl)cc1` were, in that order, 1.1 µM and 84%.
As for `COCC[C@H](C(=O)Nc1nccs1)c1ccc(Cl)cc1`, in assay [1], the IC50 was determined as 170 µM. In addition, in assay [2], the Efficacy stood at 53%.
As for `CC(C)(C)[C@H](C(=O)Nc1ncc(F)s1)c1ccc(Cl)cc1`, the IC50 in assay [1] was found to be 0.7 µM. In assay [2], the Efficacy amounted to 92%.
`CC(C)C(C(=O)Nc1nnn[nH]1)c1ccc(Cl)cc1` (racemic): in assay [1], the IC50 is above 100 µM. Further, the Efficacy in assay [2] was below 30%.
Take `CSc1cnc(NC(=O)[C@H](c2ccc(Cl)cc2)C(C)(C)C)s1`: in assay [1], the IC50 amounted to 0.5 µM. Also, the Efficacy in assay [2] is 109%.
The like results for `CC(C)C[C@H](C(=O)Nc1nccs1)c1ccc(Cl)cc1` were, in that order, 0.6 µM and 68%.
In the case of `C[C@H](C(=O)Nc1nccs1)c1ccc(Cl)cc1`, in assay [1], the IC50 was found to be 46 µM. Besides, in assay [2], the Efficacy turned out to be 83%.
